Reference: ChEMBL document CHEMBL4513216, “Probing the Open Global Health Chemical Diversity Library for Multistage-Active Starting Points for Next-Generation Antimalarials” (ACS Infect Dis, 2020)

Test: Toxicity liver stage against HepG2, at 10uM
Assay type: cell-based
Design: test concentration 10 uM, cell line HepG2-A16-CD81EGFP
Conditions: human, HepG2-A16-CD81EGFP cells; read-out: INHIBITION
How it was run: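 Uninfected HepG2-A16-CD81EGFP cells, 3 × 10^3 per well, 1536-well, plated on prespotted compound at 10 μM final, parasite-free screening media added to match infected plates; puromycin 10 μM positive, DMSO 0.5% negative; run in parallel with 48 h PbLuc assay at 37 °C, 5% CO2; viability by CellTiter-Glo luminescence, normalized to controls.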

| Compound | cytotoxicity at 10 µM [%] |
| --- | --- |
| CC(Cc1ccc2c(c1)OCO2)c1cn(CCN2CCCC2)nn1 (stereo unspecified) | 7.09 |
| Cc1nc(C2CCCN2CCCS(N)(=O)=O)no1 (stereo unspecified) | -10.3 |
| Cc1occc1C(=O)N1Cc2nccn2CC(CN(C)C)C1 (stereo unspecified) | -97.7 |
| CCCc1ccc(CN2CCC3(CCC(=O)N(C)CC3)CC2)o1 | -4.35 |
| COc1ccc(CNC(C)c2ccc(Cl)c(Cl)c2)c(OC)c1OC (stereo unspecified) | 14.2 |
| CSc1ncccc1C(=O)NCCC(O)c1cc(C)oc1C (stereo unspecified) | 1.95 |
| CCS(=O)(=O)N1CCOC2(COCCN(c3nccs3)C2)C1 (stereo unspecified) | 7.4 |
| CCCOc1cccc(C(=O)Oc2cc(=O)n3cccc(C)c3n2)c1 | 12.1 |
| COc1cccc(-c2c[nH]c(C3CCCN3)n2)c1 (stereo unspecified) | -4.91 |
| CCc1ncc2c(n1)CN(C(=O)c1c(C)[nH]c(C(C)=O)c1C)C2 | -45.9 |
| CN1CCN(C(=O)c2cn(Cc3ccccc3)c3ncccc23)CC1 | -6.63 |
| CN1CCC2(CCCN(C(=O)c3cncn3C)C2)CC1 | -0.757 |
| CC(C)c1nccn1C(C)C(=O)NC1Cc2ccccc2C1 (stereo unspecified) | -5.03 |
| CC1CCc2nn(CCNC(=O)c3ccco3)c(=O)cc2C1 (stereo unspecified) | 9.15 |
| c1ccc(-n2ncc(CNC3CCc4ncnn4C3)n2)cc1 (stereo unspecified) | -3.38 |
| Cc1nsc(C(=O)NCCc2ccccc2)n1 | 4.28 |
| Nc1nc2c(c(N3CCSCC3)n1)CCN(Cc1ccccn1)CC2 | -53 |
| Cn1cc(C(=O)NC[C@H]2OC[C@@H]3CCN(C4CCOCC4)C[C@@H]32)cn1 | 8.01 |
| COc1cc(C2SCC(=O)Nc3n[nH]cc32)cc(OC)c1O (stereo unspecified) | 7.85 |
| O[C@H]1Cc2ccccc2[C@H]1n1ccnc1-c1cc2n(n1)CCNC2 | 1.58 |
| c1ncn(CC2CN(CCCOc3ccc4c(c3)OCO4)CCO2)n1 (stereo unspecified) | -1.85 |
| CC(=O)NCc1nnc2n1CCN(c1ncnc3c1CCC3)CC2 | 13 |
| Cc1nn(C)c(Cl)c1C1CCCN1Cc1cccc(C(N)=O)c1 (stereo unspecified) | -6.22 |

| Compound | cytotoxicity at 10 µM [%] |
| --- | --- |
| O=C(NC1CC2(CCN(CCO)CC2)c2ccccc21)c1ccncc1 (stereo unspecified) | -9.54 |
| CC(=O)N1[C@@H](C(=O)NCC2CC2)C[C@@H]2CN(Cc3nccs3)C[C@@H]21 | 1.7 |
| Cc1nc(CN(C)Cc2cc3c(cc2OC(F)F)OCO3)oc1C | 2.22 |
| Brc1cccnc1OC1CCNCC1 | -10.3 |
| COc1ccc(C(=O)N2CCC(C3CCN(c4ncccn4)CC3)C2)o1 (stereo unspecified) | -12.5 |
| CNC(=O)c1cnn2c(C3CCCN3)ccnc12 (stereo unspecified) | 8.88 |
| CCC1c2ccc(C)n2CCN1C(=O)Cn1cnc2sc(C)cc2c1=O (stereo unspecified) | 6.09 |
| CCOCCCC(=O)N1CCN(C(=O)Cc2cccc(OC)c2)CC1 | -1.86 |
| CCOC(=O)NC(CNC(=O)c1cn(C)cn1)CC(C)C (stereo unspecified) | -5.35 |
| Cc1ccc(NC2CCCN(CCCc3ccccc3)C2)nn1 (stereo unspecified) | -2.81 |
| CCN1CC(C(=O)NCc2ccnc(-n3ccnc3C)c2)CC1=O (stereo unspecified) | -25.5 |
| CN(C)C(=O)N1CCC2(CC1)CN(Cc1ccccn1)C(=O)CO2 | 2.99 |
| COc1ccccc1CN(Cc1nc2c(cnn2C)c(=O)[nH]1)C1CC1 | 15 |
| NC(=O)c1c[nH]nc1NCc1ccc2c(c1)OCO2 | -2.9 |
| CC(C)c1nn(C)c(N(C)C)c1CNCC(O)c1ccccc1 (stereo unspecified) | -1.83 |
| Cc1cc(C(=O)N2CCCC(O)(CN3CCCC3)C2)ccc1Cl (stereo unspecified) | 1.6 |
| CN(Cc1ccsc1)C(=O)c1ccc(C2CCCO2)s1 (stereo unspecified) | 7.9 |
| N#Cc1cccc(N2CC3(CCN(C(=O)C4CC=CC4)C3)CC2=O)c1 (stereo unspecified) | 1.77 |
| O=C(CCc1ccco1)NCC1CCCN1c1cccnn1 (stereo unspecified) | -10.8 |
| CCCc1ccc(CN2C[C@H]3C(=O)N(CC4CC4)C[C@@]3(C(=O)O)C2)o1 | -3.86 |
| O=C(Nc1cccnc1)C1CCN(c2cc(-n3ccnc3)ncn2)CC1 | -3.3 |
| CN1CCN(CC2CC2)C(=O)C12CCN(c1nccs1)CC2 | -6.01 |
| CNC(=O)COC1COC2(CCN(c3ccc(C)nn3)CC2)C1 (stereo unspecified) | -0.419 |

| Compound | cytotoxicity at 10 µM [%] |
| --- | --- |
| CC(O)c1cn(Cc2ccc(Cl)cc2Cl)nn1 (stereo unspecified) | 15.5 |
| O=C(NCc1cccnc1)C1=NOC2(CCCN(CCO)C2)C1 (stereo unspecified) | 5.66 |
| CC(C)CN1CCC2(CCN(Cc3ccoc3)CC2)C1=O | 7.85 |
| CN1CCC(NCC(O)c2cccc(OCc3ccccc3)c2)CC1 (stereo unspecified) | -11.7 |
| CCN1CCC(NC(=O)CN2CCc3c(nc(C4CC4)n3C)C2)CC1 | -10.2 |
| Cc1[nH]nc(CCC(=O)N2CCOC(CCc3ccccc3)C2)c1C (stereo unspecified) | -10.8 |
| CN1CC(C(=O)NC2(c3ccc(Cl)cc3)CCOCC2)CC1=O (stereo unspecified) | 13.8 |
| CSc1ccccc1C(=O)N1C[C@@H](N(C)C)[C@H](c2ccc(C)cc2)C1 | -7.02 |
| Cc1nc(CN2C[C@@H]3CN(C(=O)[C@H]4CCCO4)C[C@@H]3C2=O)cs1 | -81.5 |
| CCn1nc(C)c2nc(C(C)C)nc(N3CCCC3)c21 | -1.61 |
| CCOCC(=O)N1C[C@@H](O)[C@H](NC(C)=O)C1 | -4.48 |
| O=C(CCCOc1cccc(F)c1)N1CCCC(n2cccn2)C1 (stereo unspecified) | -16 |
| CCCc1cncnc1N1CCC(NCc2cc3ccccc3[nH]2)CC1 | 15.8 |
| CCN(Cc1cc(-c2ccccn2)no1)C1CCS(=O)(=O)C1 (stereo unspecified) | -14.9 |
| N#Cc1ccc(C(=O)N(Cc2ccncc2)C2CC2)cc1 | -8.53 |
| COCC(=O)NCCn1nc(-c2cc(C)oc2C)ccc1=O | -1.74 |
| Cn1nc(C2CCN(C(=O)CCN3CCOCC3)CC2)c2cccnc21 | -13.8 |
| CC(C)CN(CC(O)c1ccc(F)cc1)C(=O)c1csnn1 (stereo unspecified) | 2.83 |
| COCC(=O)N1CCC(c2cc(-c3ccc(OC)cc3)n[nH]2)C1 (stereo unspecified) | -10.3 |
| O=C(c1ccc(S(=O)(=O)NCc2ccon2)cc1)N1CCCCCC1 | 0.424 |
| Cc1ccc(C(=O)NCCNS(C)(=O)=O)c(=O)[nH]1 | -5.3 |
| Cc1ccc(S(N)(=O)=O)cc1C(=O)NCC1Cc2ccccc2O1 (stereo unspecified) | 3.04 |
| Cc1cccc(S(=O)(=O)N2CC[C@H]3[C@H]2CCN3c2ncccn2)c1 | 0.995 |

| Compound | cytotoxicity at 10 µM [%] |
| --- | --- |
| CCC(=O)N1CCCC1c1nccnc1Nc1nc(C)cc(C)n1 (stereo unspecified) | 3.99 |
| CC(=O)N1CCC2(CC1)CN(C)C(=O)C[C@H]2C(F)(F)F | -161 |
| Cn1cc(CN2CCC[C@]3(C(=O)O)CN(c4ncccn4)C[C@@H]3C2)cn1 | 4.89 |
| Cc1nc(CN2CCC23CCN(Cc2ccoc2)CC3)cs1 | -109 |
| Cc1ccc(C2(CN(C)Cc3sccc3C)CCNCC2)nc1 | 8.15 |
| Cc1cc(C2CCC2)nc(N2CCC3(CCCNC3=O)C2)n1 (stereo unspecified) | -3.83 |
| NCCc1nc(N(Cc2cncs2)C2CC2)c2ccccc2n1 | -7.15 |
| Cc1ccc(OC2(C(=O)O)CCN(C(=O)c3ccc(F)cc3)CC2)cn1 | -18.1 |
| O=c1[nH]c2c(c(=O)n1C1CCCCC1)CCC2Nc1ccc(Cl)cc1 (stereo unspecified) | 9.78 |
| Cc1nn2c(N3CCCC(C(N)=O)C3)cc(-c3ccccc3)nc2c1C (stereo unspecified) | -4.45 |
| Cc1ncsc1CN1C[C@H](C(=O)N2CCCO2)[C@@H]2CCO[C@@H]2C1 | -11.6 |
| CC(C)(C)C(Cn1cccn1)NC(=O)c1ccco1 (stereo unspecified) | -5.5 |
| CCc1nnc2n1CCN(C(=O)c1ccc3[nH]cnc3c1)C2 | -19.1 |
| CS(=O)(=O)c1ncc(CN2CCN3CCCC3C2)n1CC1CCCCC1 (stereo unspecified) | -4.9 |
| N#Cc1ccccc1CN1C[C@H]2CC[C@@H](C1)N(Cc1cscn1)C2=O | -8.42 |
| CCOc1cc(Cl)ccc1CNC(=O)N(C)CC(C)(C)O | -0.538 |
| O=c1[nH]ncc(NCCOc2ccc3c(c2)OCO3)c1Cl | 3.1 |
| Cc1nc(NCc2ccccc2)cc(C(C)Cn2nc(C)c(C)c2C)n1 (stereo unspecified) | 7.03 |
| Cc1cc(S(=O)(=O)N2CCC(S(C)(=O)=O)C2)ccc1F (stereo unspecified) | 0.246 |
| Cc1cnc(C)c(N2CCCC(CC3CC3)(C(=O)O)C2)n1 (stereo unspecified) | -6.09 |
| Cc1cc(C)n(C2CN(CCC(N)=O)C2)n1 | -5.04 |
| Cc1ccc(C(CNC(=O)c2c(C)noc2C(C)C)N(C)C)cc1 (stereo unspecified) | -12.4 |
| CC1(C)OCC2(CO1)CN(S(=O)(=O)c1ccc(Cl)s1)C2 | -0.295 |

| Compound | cytotoxicity at 10 µM [%] |
| --- | --- |
| Cc1ccc(C(N)=O)c(N2Cc3cnc(C(C)(C)C)nc3C2)n1 | 8.05 |
| O=C(CNC(=O)c1cnc2ccccc2c1O)NCCCn1ccnc1 | -5.28 |
| CC(C)OC(=O)N1CCCCC1CCn1cccn1 (stereo unspecified) | -1.17 |
| CC(C)CCc1n[nH]c(C(=O)O)c1Br | -3.09 |
| Cc1ccc(-c2nc(C(=O)N3CCN(C(=O)N(C)C)CC3)cs2)c(C)c1 | -7.98 |
| CCCN(CCC)CCNc1c(-c2ccccc2)c(=O)c1=O | -82.1 |
| Cc1cnn(CCNCc2c(C(C)C)nn(C)c2Cl)c1 | -14 |
| CSc1nccn1-c1cccc(C(=O)NCC2CC2)c1 | -10.6 |
| Cc1nc(C)c2c(n1)CCN(Cc1ccsc1)CC2 | -126 |
| O=C(NCc1ccccc1)N1CCC(Oc2ncccc2Br)CC1 | 18.3 |
| C1CCCN(c2nc(C3CC3)no2)CC1 | -5.59 |
| CC(C(=O)N(C)Cc1ccc(Br)o1)n1cccn1 (stereo unspecified) | 4.9 |
| COCCN1CCC2(COCc3cnc(N(C)C)nc32)C1 (stereo unspecified) | 1.39 |
| Cc1csc(C(=O)NCCn2nc(-n3cncn3)ccc2=O)c1 | 2.06 |
| CC(C)OCCC(=O)NCCc1csc(N2CCCC2)n1 | -12.9 |
| O=C(NCc1cccnc1)N1CCn2c(Cn3cccn3)cnc2C1 | -71.1 |
| Cn1cc(C(=O)CC2CCCN2C(=O)c2ccn3ccnc3c2)cn1 (stereo unspecified) | -5.81 |
| NC(=O)c1cc(CC2CCCN(c3cnccn3)C2)ncn1 (stereo unspecified) | -1.15 |
| CC(=O)c1ccccc1C(=O)NCC1(CO)CC1 | -18.9 |
